These results are taken from ChEMBL document CHEMBL1147670, “2,6-disubstituted and 2,6,8-trisubstituted purines as adenosine receptor antagonists” (J Med Chem, 2006).

Experiment [1] has as its target T1, Adenosine receptor A2a (Homo sapiens, UniProt P29274). Kind of experiment: Displacement of [3H]ZM 241385 from human adenosine A2a receptor expressed in HEK293 cells at 1 uM. Type of experiment: cell-based. The procedure, abridged: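 Single-point screen at 1 µM for % displacement of specific [³H]ZM 241385 binding at human A2A receptors in HEK 293 cells, n = 2.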
(In general: Displacement assays read how much labelled ligand stays bound in the presence of the test substance.)

Experiment [2] deals with T2, Adenosine receptor A1 (Homo sapiens, UniProt P30542).
T2 sequence (P30542 whole entry): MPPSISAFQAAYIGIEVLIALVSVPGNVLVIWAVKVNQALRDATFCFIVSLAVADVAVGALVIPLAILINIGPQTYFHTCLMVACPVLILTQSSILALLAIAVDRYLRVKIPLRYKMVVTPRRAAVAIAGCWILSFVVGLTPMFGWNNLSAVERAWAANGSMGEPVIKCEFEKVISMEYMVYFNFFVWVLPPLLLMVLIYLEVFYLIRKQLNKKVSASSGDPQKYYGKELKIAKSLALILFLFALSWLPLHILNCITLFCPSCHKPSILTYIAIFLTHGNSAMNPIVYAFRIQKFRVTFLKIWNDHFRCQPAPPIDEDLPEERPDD
In words: (§1) Activity against human adenosine A1 receptor in CHO cells assessed by the antagonizing effect of 100 nM CPA on forskolin-induced cAMP production. The class given is functional, cell-based. The essentials:
(§2)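 Whole-cell cAMP assay in CHO cells expressing human A1 receptor, 2 × 10⁵ cells/well grown overnight as a monolayer. Cells were pretreated 30 min at 37 °C with adenosine deaminase 0.8 IU/mL, rolipram 50 µM and cilostamide 50 µM in HEPES/DMEM pH 7.4. Compound was then given against 100 nM CPA, followed by forskolin 10 µM for 15 min. cAMP was measured by [³H]cAMP/PKA competition. A full concentration-response curve gave K_B.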

For experiment [3], the target named is T1, Adenosine receptor A2a. Kind of experiment: Displacement of [3H]ZM 241385 from human adenosine A2a receptor expressed in HEK293 cells. Type of experiment: cell-based. The procedure, abridged:
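Radioligand competition using [³H]ZM 241385 (K_D 1.0 nM) at human A2A receptors expressed in HEK 293 cells. Ki was obtained by nonlinear regression, ± SEM, n = 3.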

Experiment [4] has as its target T2, Adenosine receptor A1. In words: Displacement of [3H]DPCPX from human adenosine A1 receptor expressed in CHO cells. The class given is cell-based. The essentials: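 Competition binding against [³H]DPCPX (K_D 1.6 nM) at human A1 receptors expressed in CHO cells. Ki was derived by nonlinear regression, mean ± SEM, n = 3.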
The target of another experiment is T3, Adenosine receptor A3 (Homo sapiens, UniProt P0DMS8).
T3 sequence (P0DMS8 whole entry): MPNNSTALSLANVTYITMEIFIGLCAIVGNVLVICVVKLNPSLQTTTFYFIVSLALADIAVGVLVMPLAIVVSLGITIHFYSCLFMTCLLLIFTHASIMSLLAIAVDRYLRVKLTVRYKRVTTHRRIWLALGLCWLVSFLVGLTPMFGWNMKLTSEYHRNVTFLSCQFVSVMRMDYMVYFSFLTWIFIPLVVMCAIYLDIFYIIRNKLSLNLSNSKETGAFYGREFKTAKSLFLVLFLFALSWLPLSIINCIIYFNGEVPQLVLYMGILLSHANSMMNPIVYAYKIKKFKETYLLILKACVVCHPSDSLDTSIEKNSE
In words: Displacement of [125I]AB-MECA from human adenosine A3 receptor expressed in HEK293 cells. The class given is cell-based.

Experiment [5] has as its target T4, Adenosine receptor A1 (Homo sapiens) (UniProt P30542).
T4 sequence (whole entry): T2 sequence (P30542 whole entry)
In words: Displacement of [3H]DPCPX from human adenosine A1 receptor expressed in CHO cells at 1 uM. The class given is cell-based. The procedure, abridged:
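Inhibition of specific [³H]DPCPX binding to human A1 receptors in CHO cells by test compound at 1 µM, reported as % displacement, n = 2.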

Experiment [6] addresses T4, Adenosine receptor A1 (Homo sapiens). The experiment is described as §1. Type of experiment: functional, cell-based. The essentials:
as §2

Experiment [7] has as its target Adenosine receptors; A1 & A2a (Homo sapiens) (UniProt P30542+P29274). In words: Selectivity for human adenosine A1 receptor over adenosine A2a receptor. Type of experiment: protein assay. The essentials: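 Ki values from radioligand displacement binding at each receptor. Human A1 expressed in CHO cells with [3H]DPCPX (KD 1.6 nM); human A2A expressed in HEK 293 cells with [3H]ZM 241385 (KD 1.0 nM). Ki from nonlinear regression, mean ± SEM (n = 3); selectivity compares the A1 and A2A Ki values.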

Experiment [8] addresses T4, Adenosine receptor A1 (Homo sapiens). In words: Activity against human adenosine A1 receptor in CHO cells by increase of forskolin-induced cAMP production at 100 nM. Type of experiment: functional, cell-based. The note with it: filed as antagonist. The essentials:
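Human A1-expressing CHO monolayers were preincubated 30 min at 37 °C with adenosine deaminase (0.8 IU/mL), rolipram and cilostamide (50 µM each) in HEPES/DMEM pH 7.4. Test compound at 100 nM was added for 10 min, then forskolin 10 µM for 15 min, and the reaction was stopped with ice-cold 0.1 M HCl. cAMP was measured by [³H]cAMP competition for PKA. Forskolin alone was set at 100% and CPA 1 µM at 0%. At least three experiments in duplicate.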
For orientation: cAMP levels reflect the balance of adenylyl cyclase and phosphodiesterase activity.

The structures appear in SMILES notation. The source made the active and inactive calls. The rule behind the calls is not given here.

T1 sequence (P29274 whole entry): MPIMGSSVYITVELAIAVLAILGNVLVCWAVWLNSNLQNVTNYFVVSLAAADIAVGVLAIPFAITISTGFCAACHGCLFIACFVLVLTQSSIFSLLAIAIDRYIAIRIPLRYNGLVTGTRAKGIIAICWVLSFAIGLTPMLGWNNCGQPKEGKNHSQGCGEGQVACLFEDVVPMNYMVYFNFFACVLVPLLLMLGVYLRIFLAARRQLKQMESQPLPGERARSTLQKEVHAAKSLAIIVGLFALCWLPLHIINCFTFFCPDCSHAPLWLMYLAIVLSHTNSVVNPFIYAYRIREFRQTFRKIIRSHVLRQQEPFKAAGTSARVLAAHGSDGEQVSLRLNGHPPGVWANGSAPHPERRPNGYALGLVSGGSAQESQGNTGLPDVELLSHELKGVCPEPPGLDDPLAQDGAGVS
Adenosine receptors; A1 & A2a (Homo sapiens), sequence (P29274 whole entry, looked up, one chain of several): as the sequence (P29274 whole entry) above

In turn, `Clc1ccc(-c2[nH]c(-c3ccccc3)nc3nc(C4CCCCC4)nc2-3)cc1` gave an Activity on Adenosine receptor A2a [1] of 24%.
`c1ccc(-c2nc(-c3ccccc3)c3nc(C4CCCCC4)nc-3[nH]2)cc1` yielded an IC50 against Adenosine receptor A1 [2] of 477 nM. Also, the inhibition constant (Ki) is 118 nM at Adenosine receptor A2a [3], 0.73 nM on Adenosine receptor A1 [4] and 200 nM at Adenosine receptor A3.
For `Cn1c(C2CCCCC2)nc2c(-c3ccccc3)nc(-c3ccccc3)nc21`, the Activity at Adenosine receptor A2a [1] is 0%; in experiment [5] it was 24%.
On to `c1ccc(-c2nc(-c3ccccc3)c3[nH]c(-c4ccccc4)nc3n2)cc1`, for which the values for the Ki on Adenosine receptor A2a [3], on Adenosine receptor A1 [4] and at Adenosine receptor A3 were 66 nM, 21 nM and 49 nM, respectively.
On to `Clc1ccc(-c2nc(-c3ccccc3)nc3nc(C4CCCCC4)[nH]c23)cc1`, for which the Ki at Adenosine receptor A1 [4] is 25 nM; at Adenosine receptor A3 it was 243 nM.
Turning to `Clc1ccc(-c2nc(-c3ccc(Cl)cc3)c3[nH]cnc3n2)cc1`, the results for the Activity (at Adenosine receptor A2a [1]; in experiment [5]) were 11% and 21%, respectively. For the same molecule, the Ki at Adenosine receptor A3 came to 68 nM.
Turning to `CCCc1nc2nc(-c3ccccc3)nc(-c3ccccc3)c2[nH]1`, the inhibitory constant (Ki) turned out to be 167 nM on Adenosine receptor A2a [3], 4.4 nM at Adenosine receptor A1 [4] and 17 nM at Adenosine receptor A3.
Turning to `Clc1ccc(-c2nc(-c3ccccc3)c3[nH]cnc3n2)cc1`, the inhibitory constant (Ki) on Adenosine receptor A2a [3] stood at 315 nM; on Adenosine receptor A1 [4], 27 nM; on Adenosine receptor A3, 94 nM.
For `Cc1ccc(-c2nc(-c3ccccc3)nc3nc(C4CCCCC4)[nH]c23)cc1`, the affinity at Adenosine receptor A1 [4] corresponds to a Ki of 36 nM.
On to `COc1ccc(-c2nc(-c3ccc(OC)cc3)c3[nH]cnc3n2)cc1`, for which the figures for the Activity (on Adenosine receptor A2a [1]; in experiment [5]) were 37% and 40%, respectively. Further, the Ki on Adenosine receptor A3 worked out at 165 nM.
Take `c1ccc(-c2nc(-c3ccccc3)c3nc(C4CCCC4)nc-3[nH]2)cc1`: the outcome in [6] was Active. In addition, the Ki on Adenosine receptor A2a [3] amounted to 55 nM; on Adenosine receptor A1 [4] it was 0.29 nM; at Adenosine receptor A3, 35 nM. In experiment [7], the Ratio Ki was determined as 190.
Regarding `c1ccc(-c2nc(-c3ccccc3)c3[nH]cnc3n2)cc1`, the inhibition constant (Ki) at Adenosine receptor A2a [3] was determined as 53 nM; on Adenosine receptor A1 [4], 4.1 nM; at Adenosine receptor A3 it was 38 nM.
As for `Cc1ccc(-c2nc(-c3ccccc3)c3[nH]cnc3n2)cc1`, the Ki on Adenosine receptor A2a [3] was determined as 289 nM; at Adenosine receptor A1 [4], 4 nM; at Adenosine receptor A3, 9.4 nM.
On Adenosine receptor A2a [1], `Clc1ccc(-c2[nH]c(-c3ccccc3)nc3nc(C4CCCCC4)nc2-3)cc1Cl` yielded an Activity of 20.3%. Further, affinity on Adenosine receptor A1 [4] was put at a Ki of 37 nM.
As for `CC(C)c1nc2[nH]c(-c3ccccc3)nc(-c3ccccc3)c-2n1`, the Ki on Adenosine receptor A2a [3] is 148 nM; on Adenosine receptor A1 [4] it was 0.82 nM; at Adenosine receptor A3 it was 9.5 nM. Further, the Activity result in experiment [8] was “Antagonist”.
`COc1ccc(-c2nc(-c3ccccc3)c3[nH]cnc3n2)cc1` displayed an Activity on Adenosine receptor A2a [1] of 47%. Also, the inhibition constant Ki amounted to 32 nM on Adenosine receptor A1 [4] and 4 nM on Adenosine receptor A3.
For the molecule `Cc1ccc(-c2[nH]c(-c3ccccc3)nc3nc(C4CCCCC4)nc2-3)cc1`, the Activity at Adenosine receptor A2a [1] was 9%.
`COc1ccc(-c2[nH]c(-c3ccccc3)nc3nc(C4CCCCC4)nc2-3)cc1`: the Activity at Adenosine receptor A2a [1] came out at 27%. The Ki on Adenosine receptor A1 [4] was found to be 3.7 nM; on Adenosine receptor A3 it was 138 nM.
On Adenosine receptor A2a [1], `Cc1ccc(-c2nc(-c3ccc(C)cc3)c3[nH]cnc3n2)cc1` came in with an Activity of 4%. Further, the Ki at Adenosine receptor A1 [4] worked out at 235 nM; on Adenosine receptor A3 it was 9.3 nM.

As usually defined, the IC50 is the concentration needed to halve the response being measured. Read a high IC50 as weaker potency. As a reminder, the Ki is the equilibrium dissociation constant of an inhibitor or competing ligand from its target. A low value points to tighter binding.
